Calls of active or inactive are those of the source. The calls are words filed in the database; no cut-off is given here.
Assays:
Mus musculus [1] = assay: Neurotoxicity in CD1 albino mouse assessed as acute motor impairment at 100 to 300 mg/kg, ip after 0.5 hrs by rotarod test; assay type: toxicity, organism-based; details: in vivo
Summary of the method: (§1)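 Male CD-1 mice given 30, 100 or 300 mg/kg ip in 0.5% methylcellulose, tested at 0.5 and 4 h. Motor impairment was scored as failure to keep balance for at least 1 min on a rod rotating at 10 rpm. Minimum dose causing impairment reported.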

Mus musculus [2] = assay: Neurotoxicity in CD1 albino mouse assessed as acute motor impairment at 300 mg/kg, ip after 4 hrs by rotarod test; assay type: toxicity, organism-based; details: in vivo; summary of the method: as §1
Mus musculus [3] = assay: Anticonvulsant activity in CD1 mouse assessed as protection against 32 mA-current- for 3 secs induced seizure at 100 mg/kg, ip after 0.25 hrs by 6Hz psychomotor seizure test; assay type: functional
Summary of the method: (§2)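 Male CD-1 mice given 100 mg/kg ip in 0.5% methylcellulose, four per time point. Corneal stimulation at 32 mA, 0.2 ms monopolar rectangular pulses at 6 Hz for 3 s, from a constant-current device. A mouse was protected if it resumed normal exploratory behavior within 10 s. Reported as number protected over number tested.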

Mus musculus [4] = assay: Anticonvulsant activity in CD1 mouse assessed as protection against 32 mA-current- for 3 secs induced seizure at 100 mg/kg, ip after 0.5 hrs by 6Hz psychomotor seizure test; assay type: functional; summary of the method: as §2
Mus musculus [5] = assay: Anticonvulsant activity in CD1 mouse assessed as protection against 32 mA-current- for 3 secs induced seizure at 100 mg/kg, ip after 2 hrs by 6Hz psychomotor seizure test; assay type: functional, organism-based; summary of the method: as §2
Mus musculus [6] = assay: Anticonvulsant activity in ip dosed CD1 albino mouse assessed as time to peak effect; assay type: functional
Summary of the method: (§3)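 Quantitation in male CD-1 mice dosed ip at the previously estimated time of peak effect. Seizures were induced by MES or by sc pentylenetetrazole 85 mg/kg; rotarod at 10 rpm assessed motor impairment. Groups of six, at least three doses giving 10-90% effect.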

Mus musculus [7] = assay: Anticonvulsant activity in ip dosed CD1 albino mouse assessed as protection against subcutaneous pentylenetetrazole-induced seizures; assay type: functional; summary of the method: as §3
[8] = Neurotoxicity in ip dosed CD1 albino mouse assessed as acute motor impairment by rotarod test; assay type: toxicity, organism-based; details: in vivo; summary of the method: as §3
Mus musculus [9] = species: Mus musculus; assay: Protection index, ratio of TD50 for CD1 albino mouse to ED50 for protection against maximal electroshock-induced seizures in CD1 albino mouse; summary of the method: as §3
Mus musculus [10] = assay: Protection index, ratio of TD50 for CD1 albino mouse to ED50 for protection against subcutaneous pentylenetetrazole-induced seizures in CD1 albino mouse; summary of the method: as §3
Mus musculus [11] = assay: Antinociceptive activity in CD1 albino mouse assessed as reduction of formalin-induced licking response in neurogenic phase at 69.05 mg/kg, ip preincubated for 30 mins measured after 5 mins; assay type: functional, organism-based
Mus musculus [12] = assay: Antinociceptive activity in CD1 albino mouse assessed as reduction of formalin-induced licking response in inflammatory phase at 69.05 mg/kg, ip preincubated for 30 mins measured after 15 to 20 mins; assay type: functional; parameters: scale not given: the % may be the effect or the level left
Mus musculus [13] = assay: Antinociceptive activity in CD1 albino mouse assessed as reduction of formalin-induced licking response in neurogenic phase at 69.05 mg/kg, ip preincubated for 30 mins measured after 25 to 30 mins; assay type: functional; parameters: scale not given: the % may be the effect or the level left
Mus musculus [14] = assay: Local anesthetic activity in CD1 albino mouse assessed prolongation of time reaction at 2 % concentration after 20 secs by tail immersion test relative to vehicle control; assay type: functional
Summary of the method: (§4)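 Compound at 1 or 2% in 0.5% methylcellulose, injected sc (0.2 ml) about 1 cm from the tail root of male CD-1 mice. After 15 min, the distal 3 cm of the tail was immersed in 50 ± 0.5 °C water and withdrawal time measured, cut off at 20 s. n=8; mean ± SEM; % prolongation relative to vehicle.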

Rattus norvegicus = species: Rattus norvegicus; assay: Displacement of [3H]BTX from voltage-sensitive Na+ channel site 2 in rat cerebral cortex synaptoneurosomes at 100 uM after 60 mins by liquid scintillation spectroscopic analysis; assay type: tissue-based
Summary of the method: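 Cerebral cortex synaptoneurosomes from rat, tested at 100 µM for inhibition of specific [3H]BTX binding to the voltage-sensitive Na+ channel site 2. Reported as % inhibition of control specific binding; run commercially.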

Mus musculus [15] = assay: Anticonvulsant activity in ip dosed CD1 albino mouse assessed as protection against maximal electroshock-induced seizures; assay type: functional
Mus musculus [16] = assay: Anticonvulsant activity in CD1 albino mouse assessed as protection against maximal electroshock-induced seizures at 100 to 300 mg/kg, ip after 0.5 hrs; assay type: functional; details: read-out: MED
Mus musculus [17] = assay: Anticonvulsant activity in CD1 albino mouse assessed as protection against maximal electroshock-induced seizures at 300 mg/kg, ip after 4 hrs; assay type: functional, organism-based
Mus musculus [18] = assay: Anticonvulsant activity in CD1 albino mouse assessed as protection against subcutaneous pentylenetetrazole-induced seizures at 100 to 300 mg/kg, ip after 0.5 hrs; assay type: functional; details: CD1, 0.5 h, read-out: MED
Summary of the method: (§5)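 Male CD-1 mice (16-26 g), compounds ip in 0.5% methylcellulose/water at 30, 100 or 300 mg/kg, 3-4 per group. At 0.5 or 4 h, pentylenetetrazole 85 mg/kg was injected sc. Protection was absence of clonic convulsions (at least 5 s) over a 30 min observation. Minimum active dose recorded.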

Mus musculus [19] = assay: Anticonvulsant activity in CD1 albino mouse assessed as protection against subcutaneous pentylenetetrazole-induced seizures at 300 mg/kg, ip after 4 hrs; assay type: functional, organism-based; summary of the method: as §5
Mus musculus [20] = assay: Neurotoxicity in CD1 albino mouse assessed as acute motor impairment at 300 mg/kg, ip measured after 0.5 hrs by rotarod test; assay type: toxicity, organism-based; details: in vivo; summary of the method: as §1
Mus musculus [21] = assay: Neurotoxicity in CD1 albino mouse assessed as acute motor impairment at 100 to 300 mg/kg, ip after 4 hrs by rotarod test; assay type: toxicity, organism-based; details: in vivo; summary of the method: as §1
Mus musculus [22] = assay: Antinociceptive activity in CD1 albino mouse assessed as reduction of formalin-induced licking response in neurogenic phase at 32.08 mg/kg, ip preincubated for 4 hrs measured after 5 mins; assay type: functional; parameters: scale not given: the % may be the effect or the level left
Mus musculus [23] = assay: Antinociceptive activity in CD1 albino mouse assessed as reduction of formalin-induced licking response in inflammatory phase at 32.08 mg/kg, ip preincubated for 4 hrs measured after 15 to 20 mins; assay type: functional; parameters: scale not given: the % may be the effect or the level left
Mus musculus [24] = assay: Antinociceptive activity in CD1 albino mouse assessed as reduction of formalin-induced licking response in inflammatory phase at 32.08 mg/kg, ip preincubated for 4 hrs measured after 25 to 30 mins; assay type: functional; parameters: scale not given: the % may be the effect or the level left
Mus musculus [25] = assay: Local anesthetic activity in CD1 albino mouse assessed prolongation of time reaction at 1 % concentration after 20 secs by tail immersion test relative to vehicle control; assay type: functional; summary of the method: as §4
Mus musculus [26] = assay: Anticonvulsant activity in CD1 albino mouse assessed as protection against maximal electroshock-induced seizures at 100 to 300 mg/kg, ip after 4 hrs; assay type: functional; details: read-out: MED
Mus musculus [27] = assay: Anticonvulsant activity in CD1 albino mouse assessed as protection against subcutaneous pentylenetetrazole-induced seizures at 300 mg/kg, ip after 0.5 hrs; assay type: functional, organism-based; summary of the method: as §5
Mus musculus [28] = assay: Antinociceptive activity in CD1 albino mouse assessed as reduction of formalin-induced licking response in neurogenic phase at 87.36 mg/kg, ip preincubated for 1 hr measured after 5 mins; assay type: functional, organism-based
Mus musculus [29] = assay: Antinociceptive activity in CD1 albino mouse assessed as reduction of formalin-induced licking response in inflammatory phase at 87.36 mg/kg, ip preincubated for 1 hr measured after 15 to 20 mins; assay type: functional; parameters: scale not given: the % may be the effect or the level left
Mus musculus [30] = assay: Antinociceptive activity in CD1 albino mouse assessed as reduction of formalin-induced licking response in inflammatory phase at 87.36 mg/kg, ip preincubated for 1 hr measured after 25 to 30 mins; assay type: functional; parameters: scale not given: the % may be the effect or the level left
Mus musculus [31] = assay: Anticonvulsant activity in CD1 mouse assessed as protection against 32 mA-current- for 3 secs induced seizure at 100 mg/kg, ip after 1 hrs by 6Hz psychomotor seizure test; assay type: functional; summary of the method: as §2

inhibition (Rattus norvegicus) | SMILES | Activity (Mus musculus [2]) | Activity (Mus musculus [4]) | Time (Mus musculus [6]) | ED50 (Mus musculus [7]) | TD50 [8] | Ratio TD50/ED50 (Mus musculus [9]) | Ratio TD50/ED50 (Mus musculus [10]) | Activity (Mus musculus [14]) | ED50 (Mus musculus [15]) | minimal effective dose (Mus musculus [16]) | Activity (Mus musculus [19]) | Activity (Mus musculus [20]) | minimal effective dose (Mus musculus [26]) | Activity (Mus musculus [27]) | further results
32.5% | CCC1(C)CC(=O)N(CC(=O)N2CCN(c3ccc(F)cc3)CC2)C1=O (stereo not given) | Non-toxic | 75% | 0.5 h | 130 mg/kg | 191 mg/kg | 2.76 | 1.47 | 61% | 69 mg/kg | 100 mg/kg | inactive |  |  |  | MTC (Mus musculus [1]): 300 mg/kg; Activity (Mus musculus [3]): 75%; Activity (Mus musculus [5]): inactive; Activity (Mus musculus [11]): inactive; Activity (Mus musculus [12]): 93%; Activity (Mus musculus [13]): 92%; Activity (Mus musculus [17]): inactive; minimal effective dose (Mus musculus [18]): 100 mg/kg
20.9% | CC1CC(=O)N(CC(=O)N2CCN(c3ccc(Cl)cc3)CC2)C1=O (stereo not given) |  |  | 4 h | > 250 mg/kg | > 500 mg/kg | >15.59 | >2 | 124% | 32.1 mg/kg | 100 mg/kg | inactive | Non-toxic | 30 mg/kg | inactive | MTC (Mus musculus [21]): 300 mg/kg; Activity (Mus musculus [22]): 76%; Activity (Mus musculus [23]): 91%; Activity (Mus musculus [24]): 86%; Activity (Mus musculus [25]): 26%
36.6% | CC1CC(=O)N(CC(=O)N2CCN(c3ccc(F)cc3)CC2)C1=O (stereo not given) | Non-toxic | 75% | 1 h |  | > 300 mg/kg | >3.43 |  | 12% | 87.4 mg/kg | 300 mg/kg | inactive | Non-toxic | 100 mg/kg | inactive | Activity (Mus musculus [28]): inactive; Activity (Mus musculus [29]): 95%; Activity (Mus musculus [30]): 98%; Activity (Mus musculus [31]): 75%

From ChEMBL document CHEMBL3774376, “Synthesis, and anticonvulsant activity of new amides derived from 3-methyl- or 3-ethyl-3-methyl-2,5-dioxo-pyrrolidin-1-yl-acetic acids” (Bioorg Med Chem, 2016)
